From ChEMBL document CHEMBL5150048, “Synthesis and Evaluation of Polymyxins Bearing Reductively Labile Disulfide-Linked Lipids” (J Med Chem, 2022) come the findings set out here.

Starred links: 1 amine or outer side, 2 acyl side, 3 side chain; linkers in the order of their positions; H or OH if unused. Positions of bridges follow the written chain, without caps; N, C: chain ends. Non-standard residues stand in square brackets, D forms with d. Residues, ends and D or L forms follow the SMILES beside them. *: point of attachment. X2 = CC(C)CCCCC[C@@H](N[*:1])C(=O)[*:2]; S(2-cyclohexylethyl) = C1CCC(CCS*)CC1; S(3-Cl-benzyl) = Clc1cccc(CS*)c1; X3 = c1ccc(Oc2ccc(CS*)cc2)cc1; X5 = c1ccc(-c2ccc(CS*)cc2)cc1; S(3-Methylbutyl) = CC(C)CCS*; X6 = c1ccc(-c2ccc(S*)cc2)cc1; Dab = NCC[C@H](N)C(=O)O; X1 = CC(C)CCCCS*; X4 = CCCCCCS*

One series relates to Erythrocyte. The series is described as follows: Hemolytic activity in sheep erythrocytes at 128 ug/ml incubated for 1 hr by absorbance based analysis. The series is classed as toxicity, cell-based, Ovis aries. The conditions noted are these: dose 128 µg/ml. In outline: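 Defibrinated sheep red cells were washed four times in PBS with 0.002% Tween20 and adjusted to A415 2.5–3.0. They were mixed 1:1 by volume with compound serial dilutions (128–4 μg/mL, before mixing) and shaken 1 h at 37 °C. After centrifugation, supernatant was diluted in PBS and read at 415 nm. Values were background-corrected and given as % of 0.1% Triton X-100 lysis, from triplicates.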

For a further series, the system named is Acinetobacter baumannii. The series is described as follows: Antibacterial activity against Acinetobacter baumannii ATCC 19606 assessed as inhibition of bacterial growth by CLSI based broth microdilution method. Format: functional. In outline:
(§1)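 Broth microdilution per CLSI. Colonies from overnight blood agar at 37 °C were grown in TSB to OD600 0.5. Compounds (6.4 mg/mL DMSO stock) were diluted serially in CAMHB (12.5 μg/mL Mg2+, 20 μg/mL Ca2+) in polypropylene plates and inoculated to a final 10^6 CFU/mL, then incubated at 37 °C under gas-permeable membrane. MIC is the lowest concentration without visible growth, from at least duplicate experiments.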
For orientation: Dilution methods test growth across graded concentrations, often in twofold steps.

The nature of series [1]: Stability of the compound in PBS assessed as drug degradation at 1 mg/ml incubated for 24 hrs in presence of 5 mM glutathione by RP-HPLC analysis. Format: physicochemical. The conditions noted are these: buffer. Summed up: (§2)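 Compound (1 mg/mL stock) was mixed 1:9 by volume with PBS glutathione stock: 5.5 μM for the low-glutathione line (7), 5.5 mM for the high-glutathione line (8). Vials were N2-flushed and held in the HPLC autosampler at RT. Samples at 0, 1, 2, 3, 4, 8, 10 and 24 h were analysed by RP-HPLC, UV 214 nm, and quantified against an external calibration curve in PBS run in duplicate.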

Series [2] is described as follows: Stability of the compound in PBS assessed as compound remaining at 1 mg/ml incubated for 24 hrs in presence of 5 uM glutathione by RP-HPLC analysis. Format: physicochemical. The settings on record: PBS with 5 uM glutathione, read-out: Stability. In outline:
as §2

The nature of series [3]: Cytotoxicity against human differentiated conditionally immortalized RPTEC cells assessed as reduction in cell viability incubated for 24 hrs by PrestoBlue reagent based assay. The series is classed as toxicity. The conditions noted are these: read-out: TC50. In outline: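 ciPTEC (OAT-1) cells were seeded at 2.0 × 10^5 cells/mL in DMEM/F-12 with 10% FCS, insulin, transferrin, selenium, hydrocortisone, EGF and tri-iodothyronine. They were differentiated 24 h at 33 °C then 6 days at 37 °C, 5% CO2. Compounds serially diluted in serum-free medium were applied for 24 h at 37 °C, then 10% PrestoBlue in HBSS was added. Fluorescence (ex 530/em 590 nm) was background-corrected and normalized to untreated cells. TC50 came from nonlinear regression with bottom fixed at 0.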

The subject of the next series is Escherichia coli. The series is described as follows: Antibacterial activity against Escherichia coli ATCC 25922 assessed as inhibition of bacterial growth by CLSI based broth microdilution method. The series is classed as functional. Summed up: as §1
A further series relates to Klebsiella pneumoniae. The series is described as follows: Antibacterial activity against Klebsiella pneumoniae ATCC 13883 assessed as inhibition of bacterial growth by CLSI based broth microdilution method. The series is classed as functional. Summed up:
as §1

The test system of the next series is Pseudomonas aeruginosa. The series is described as follows: Antibacterial activity against Pseudomonas aeruginosa ATCC 27853 assessed as inhibition of bacterial growth by CLSI based broth microdilution method. The series is classed as functional. In outline: as §1
Series [4] is described as follows: Toxicity index, ratio of test compound TC50 to polymyxin B TC50 for cytotoxicity against human differentiated conditionally immortalized RPTEC cells incubated for 24 hrs by PrestoBlue reagent based assay. The series is classed as cell-based.

`CC(C)CCCCSSC[C@@H](N)C(=O)N[C@H](C(=O)N[C@@H](CCN)C(=O)N[C@H]1CCNC(=O)[C@H]([C@@H](C)O)NC(=O)[C@H](CCN)NC(=O)[C@H](CCN)NC(=O)[C@H](CC(C)C)NC(=O)[C@@H](Cc2ccccc2)NC(=O)[C@H](CCN)NC1=O)[C@@H](C)O` (H-[dC](X1)T[Dab][Dab][Dab][dF]L[Dab][Dab]T; lactam 4-C): in the series on Erythrocyte, the Activity entry is given as “Non-Toxic”.

Consider `CC(C)C[C@@H]1NC(=O)[C@@H](Cc2ccccc2)NC(=O)[C@H](CCN)NC(=O)[C@@H](NC(=O)[C@H](CCN)NC(=O)[C@@H](NC(=O)[C@H](N)CSSCc2ccc(-c3ccccc3)cc2)[C@@H](C)O)CCNC(=O)[C@H]([C@@H](C)O)NC(=O)[C@H](CCN)NC(=O)[C@H](CCN)NC1=O` (H-[dC](X5)T[Dab][Dab][Dab][dF]L[Dab][Dab]T; lactam 4-C), for which the Activity entry in the series with Erythrocyte is reported as “Non-Toxic”.

On to `CC(C)C[C@@H]1NC(=O)[C@@H](Cc2ccccc2)NC(=O)[C@H](CCN)NC(=O)[C@@H](NC(=O)[C@H](CCN)NC(=O)[C@@H](NC(=O)[C@@H](CSSCCC2CCCCC2)NC(=O)CN)[C@@H](C)O)CCNC(=O)[C@H]([C@@H](C)O)NC(=O)[C@H](CCN)NC(=O)[C@H](CCN)NC1=O` (H-G[dC](S(2-cyclohexylethyl))T[Dab][Dab][Dab][dF]L[Dab][Dab]T; lactam 5-C), for which the Activity entry in the series with Erythrocyte is given as “Non-Toxic”.

`CC(C)C[C@@H]1NC(=O)[C@@H](Cc2ccccc2)NC(=O)[C@H](CCN)NC(=O)[C@@H](NC(=O)[C@H](CCN)NC(=O)[C@@H](NC(=O)[C@H](N)CSSCc2ccc(Oc3ccccc3)cc2)[C@@H](C)O)CCNC(=O)[C@H]([C@@H](C)O)NC(=O)[C@H](CCN)NC(=O)[C@H](CCN)NC1=O` (H-[dC](X3)T[Dab][Dab][Dab][dF]L[Dab][Dab]T; lactam 4-C): the Activity entry in the series with Erythrocyte was “Non-Toxic”.

For the compound `CC(C)CCSSC[C@H](N)C(=O)N[C@H](C(=O)N[C@@H](CCN)C(=O)N[C@H]1CCNC(=O)[C@H]([C@@H](C)O)NC(=O)[C@H](CCN)NC(=O)[C@H](CCN)NC(=O)[C@H](CC(C)C)NC(=O)[C@@H](Cc2ccccc2)NC(=O)[C@H](CCN)NC1=O)[C@@H](C)O` (H-C(S(3-Methylbutyl))T[Dab][Dab][Dab][dF]L[Dab][Dab]T; lactam 4-C), in the series on Acinetobacter baumannii, the MIC was greater than 32 µg/mL.

As for `CC(C)C[C@@H]1NC(=O)[C@@H](Cc2ccccc2)NC(=O)[C@H](CCN)NC(=O)[C@@H](NC(=O)[C@H](CCN)NC(=O)[C@@H](NC(=O)[C@H](N)CSSCc2cccc(Cl)c2)[C@@H](C)O)CCNC(=O)[C@H]([C@@H](C)O)NC(=O)[C@H](CCN)NC(=O)[C@H](CCN)NC1=O` (H-[dC](S(3-Cl-benzyl))T[Dab][Dab][Dab][dF]L[Dab][Dab]T; lactam 4-C), in the series with Erythrocyte, the Activity result is on record as “Non-Toxic”.

As to `CC(C)C[C@@H]1NC(=O)[C@@H](Cc2ccccc2)NC(=O)[C@H](CCN)NC(=O)[C@@H](NC(=O)[C@H](CCN)NC(=O)[C@@H](NC(=O)[C@H](CSSc2ccc(-c3ccccc3)cc2)NC(=O)CN)[C@@H](C)O)CCNC(=O)[C@H]([C@@H](C)O)NC(=O)[C@H](CCN)NC(=O)[C@H](CCN)NC1=O` (H-GC(X6)T[Dab][Dab][Dab][dF]L[Dab][Dab]T; lactam 5-C), in the series with Erythrocyte, the Activity result was “Non-Toxic”.

`CC(C)C[C@@H]1NC(=O)[C@@H](Cc2ccccc2)NC(=O)[C@H](CCN)NC(=O)[C@@H](NC(=O)[C@H](CCN)NC(=O)[C@@H](NC(=O)[C@H](CSSCCC2CCCCC2)NC(=O)CN)[C@@H](C)O)CCNC(=O)[C@H]([C@@H](C)O)NC(=O)[C@H](CCN)NC(=O)[C@H](CCN)NC1=O` (H-GC(S(2-cyclohexylethyl))T[Dab][Dab][Dab][dF]L[Dab][Dab]T; lactam 5-C): the Stability entry in series [1] is reported as “Unstable”. In addition, the remaining at 24 h, 1 mg/ml in series [2] amounted to 70%. For the same compound, in the series with Erythrocyte, the Activity result was “Non-Toxic”.

As to `CCCCCCSSC[C@@H](N)C(=O)N[C@H](C(=O)N[C@@H](CCN)C(=O)N[C@H]1CCNC(=O)[C@H]([C@@H](C)O)NC(=O)[C@H](CCN)NC(=O)[C@H](CCN)NC(=O)[C@H](CC(C)C)NC(=O)[C@@H](Cc2ccccc2)NC(=O)[C@H](CCN)NC1=O)[C@@H](C)O` (H-[dC](X4)T[Dab][Dab][Dab][dF]L[Dab][Dab]T; lactam 4-C), the Activity entry with Erythrocyte is “Non-Toxic”.

With `CC(C)C[C@@H]1NC(=O)[C@@H](Cc2ccccc2)NC(=O)[C@H](CCN)NC(=O)[C@@H](NC(=O)[C@H](CCN)NC(=O)[C@@H](NC(=O)[C@H](N)CSSCCC2CCCCC2)[C@@H](C)O)CCNC(=O)[C@H]([C@@H](C)O)NC(=O)[C@H](CCN)NC(=O)[C@H](CCN)NC1=O` (H-[dC](S(2-cyclohexylethyl))T[Dab][Dab][Dab][dF]L[Dab][Dab]T; lactam 4-C), in the series with Erythrocyte, the Activity entry was “Non-Toxic”.

On to `CC(C)CCSSC[C@@H](N)C(=O)N[C@H](C(=O)N[C@@H](CCN)C(=O)N[C@H]1CCNC(=O)[C@H]([C@@H](C)O)NC(=O)[C@H](CCN)NC(=O)[C@H](CCN)NC(=O)[C@H](CC(C)C)NC(=O)[C@@H](Cc2ccccc2)NC(=O)[C@H](CCN)NC1=O)[C@@H](C)O` (H-[dC](S(3-Methylbutyl))T[Dab][Dab][Dab][dF]L[Dab][Dab]T; lactam 4-C), for which the Stability result in [1] was “Unstable”. The remaining at 24 h, 1 mg/ml in series [2] was determined as 70%. In addition, the Activity entry in the series with Erythrocyte is “Non-Toxic”. Further, the CC50 at 24 h in series [3] was found to be 192 µM.

For the compound `CC(C)CCCCC[C@@H](N)C(=O)N[C@H](C(=O)N[C@@H](CCN)C(=O)N[C@H]1CCNC(=O)[C@H]([C@@H](C)O)NC(=O)[C@H](CCN)NC(=O)[C@H](CCN)NC(=O)[C@H](CC(C)C)NC(=O)[C@@H](Cc2ccccc2)NC(=O)[C@H](CCN)NC1=O)[C@@H](C)O` (H-[X2]T[Dab][Dab][Dab][dF]L[Dab][Dab]T; lactam 4-C), in the series with Erythrocyte, the Activity entry is given as “Non-Toxic”. The CC50 at 24 h in series [3] stood at 82 µM.

For the compound `CCCCCCSSC[C@H](N)C(=O)N[C@H](C(=O)N[C@@H](CCN)C(=O)N[C@H]1CCNC(=O)[C@H]([C@@H](C)O)NC(=O)[C@H](CCN)NC(=O)[C@H](CCN)NC(=O)[C@H](CC(C)C)NC(=O)[C@@H](Cc2ccccc2)NC(=O)[C@H](CCN)NC1=O)[C@@H](C)O` (H-C(X4)T[Dab][Dab][Dab][dF]L[Dab][Dab]T; lactam 4-C), the MIC in the series with Acinetobacter baumannii is greater than 32 µg/mL.

On to POLYMYXIN B [listing 1 of 2 here], for which the MIC in the series on Escherichia coli came to 1 µg/mL; with Klebsiella pneumoniae it was 0.25 µg/mL; in the series on Acinetobacter baumannii it was 0.25 µg/mL; with Pseudomonas aeruginosa it was 1 µg/mL.

For the compound POLYMYXIN B [listing 2 of 2 here], the Activity result with Erythrocyte was “Non-Toxic”.

Turning to `CC(C)C[C@@H]1NC(=O)[C@@H](Cc2ccccc2)NC(=O)[C@H](CCN)NC(=O)[C@@H](NC(=O)[C@H](CCN)NC(=O)[C@@H](N)[C@@H](C)O)CCNC(=O)[C@H]([C@@H](C)O)NC(=O)[C@H](CCN)NC(=O)[C@H](CCN)NC1=O` [POLYMYXIN B NONAPEPTIDE] (H-T[Dab][Dab][Dab][dF]L[Dab][Dab]T; lactam 3-C), the MIC in the series on Escherichia coli, in the series on Klebsiella pneumoniae, in the series on Acinetobacter baumannii and with Pseudomonas aeruginosa was greater than 32 µg/mL throughout. The selectivity ratio at 24 h in series [4] was greater than 10.

Broadly, the MIC is the smallest concentration in the dilution series that meets the test's criterion for growth inhibition.
